Test results reported in ChEMBL document CHEMBL2046402, “The First Dual ChE/FAAH Inhibitors: New Perspectives for Alzheimer's Disease?” (ACS Med Chem Lett, 2012).

Assays:
[1] = target: T1, Fatty-acid amide hydrolase 1 (Rattus norvegicus, UniProt P97612); assay: Inhibition of FAAH in rat brain membranes assessed as hydrolysis of [14C]-anandamide after 30 mins; type: cell membranes
T1 sequence (P97612 whole entry): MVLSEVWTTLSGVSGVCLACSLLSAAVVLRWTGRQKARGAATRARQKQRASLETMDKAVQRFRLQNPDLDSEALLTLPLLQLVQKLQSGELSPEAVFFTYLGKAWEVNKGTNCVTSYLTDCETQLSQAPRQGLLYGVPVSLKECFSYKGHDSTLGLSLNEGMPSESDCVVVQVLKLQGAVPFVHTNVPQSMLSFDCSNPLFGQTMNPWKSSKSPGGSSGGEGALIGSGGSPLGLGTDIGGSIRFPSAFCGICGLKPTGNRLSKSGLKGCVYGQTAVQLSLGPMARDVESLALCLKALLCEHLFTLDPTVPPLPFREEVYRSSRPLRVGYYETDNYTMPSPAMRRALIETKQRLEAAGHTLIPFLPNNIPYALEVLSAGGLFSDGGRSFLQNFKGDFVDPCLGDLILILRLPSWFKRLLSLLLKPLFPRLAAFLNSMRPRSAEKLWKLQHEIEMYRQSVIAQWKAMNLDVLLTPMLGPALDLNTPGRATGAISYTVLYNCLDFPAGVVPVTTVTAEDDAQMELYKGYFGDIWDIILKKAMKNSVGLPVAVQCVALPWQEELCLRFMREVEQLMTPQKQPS
In short: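 Rat brain membrane FAAH; activity read as hydrolysis of anandamide, with the inhibitor added without preincubation (pit = 0). Values are reported as IC50.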

[2] = target: T1, Fatty-acid amide hydrolase 1; assay: Inhibition of FAAH in rat brain membranes assessed as hydrolysis of [14C]-anandamide preincubated for 20 mins before [14C]-anandamide addition measured after 30 mins; type: cell membranes
In short: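 Rat brain membrane FAAH; the inhibitor was preincubated with the enzyme for 20 min before anandamide hydrolysis was measured. Values are reported as IC50.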

Acetylcholinesterase [3] = target: T2, Acetylcholinesterase (Homo sapiens, UniProt P22303); assay: Inhibition of human recombinant AChE using acetylthiocholine iodide as substrate preincubated for 120 mins before substrate addition by Ellman's method
T2 sequence (P22303 whole entry): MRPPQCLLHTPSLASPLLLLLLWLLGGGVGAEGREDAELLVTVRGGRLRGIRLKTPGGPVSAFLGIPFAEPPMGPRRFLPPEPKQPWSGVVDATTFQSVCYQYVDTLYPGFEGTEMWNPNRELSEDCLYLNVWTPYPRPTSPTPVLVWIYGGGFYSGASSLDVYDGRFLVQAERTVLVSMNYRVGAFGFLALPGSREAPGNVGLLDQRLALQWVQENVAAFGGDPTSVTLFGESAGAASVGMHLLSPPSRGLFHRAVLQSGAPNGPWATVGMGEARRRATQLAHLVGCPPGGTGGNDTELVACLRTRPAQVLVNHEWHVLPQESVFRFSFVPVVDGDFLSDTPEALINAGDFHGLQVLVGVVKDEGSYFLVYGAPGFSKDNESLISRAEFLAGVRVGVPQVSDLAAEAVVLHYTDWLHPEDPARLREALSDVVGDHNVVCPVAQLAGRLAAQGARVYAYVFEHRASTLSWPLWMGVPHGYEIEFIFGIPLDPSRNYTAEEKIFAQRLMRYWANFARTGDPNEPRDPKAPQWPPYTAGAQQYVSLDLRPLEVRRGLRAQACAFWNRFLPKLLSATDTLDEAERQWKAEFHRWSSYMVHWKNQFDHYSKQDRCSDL

[4] = target: T3, Fatty-acid amide hydrolase 1 (Homo sapiens, UniProt O00519); assay: Inhibition of human recombinant FAAH in assessed as hydrolysis of [14C]-anandamide preincubated for 20 mins before [14C]-anandamide addition measured after 30 mins
T3 sequence (O00519 whole entry): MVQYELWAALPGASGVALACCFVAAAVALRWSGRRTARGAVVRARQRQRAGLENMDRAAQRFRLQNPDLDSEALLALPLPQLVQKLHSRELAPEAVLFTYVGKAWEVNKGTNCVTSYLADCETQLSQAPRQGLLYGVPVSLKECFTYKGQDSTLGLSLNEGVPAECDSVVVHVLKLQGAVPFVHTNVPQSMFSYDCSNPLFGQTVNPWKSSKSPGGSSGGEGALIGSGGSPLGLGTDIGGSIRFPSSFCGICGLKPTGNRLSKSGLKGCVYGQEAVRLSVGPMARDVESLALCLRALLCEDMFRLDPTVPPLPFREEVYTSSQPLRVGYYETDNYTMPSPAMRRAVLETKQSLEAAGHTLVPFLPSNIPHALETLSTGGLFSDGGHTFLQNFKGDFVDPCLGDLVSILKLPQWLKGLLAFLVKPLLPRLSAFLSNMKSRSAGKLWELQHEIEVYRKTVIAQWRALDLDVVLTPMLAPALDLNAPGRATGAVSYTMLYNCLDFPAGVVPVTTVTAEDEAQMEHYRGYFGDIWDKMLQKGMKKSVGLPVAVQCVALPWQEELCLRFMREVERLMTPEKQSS
In short: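 Human recombinant FAAH; the inhibitor was preincubated for 20 min before anandamide hydrolysis was measured. Values are reported as IC50.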

Cholinesterase [5] = target: T4, Cholinesterase (Homo sapiens, UniProt P06276); assay: Inhibition of human serum BuChE using butyrylthiocholine iodide as substrate by Ellman's method; conditions: TDE = time-dependent effect
T4 sequence (P06276 whole entry): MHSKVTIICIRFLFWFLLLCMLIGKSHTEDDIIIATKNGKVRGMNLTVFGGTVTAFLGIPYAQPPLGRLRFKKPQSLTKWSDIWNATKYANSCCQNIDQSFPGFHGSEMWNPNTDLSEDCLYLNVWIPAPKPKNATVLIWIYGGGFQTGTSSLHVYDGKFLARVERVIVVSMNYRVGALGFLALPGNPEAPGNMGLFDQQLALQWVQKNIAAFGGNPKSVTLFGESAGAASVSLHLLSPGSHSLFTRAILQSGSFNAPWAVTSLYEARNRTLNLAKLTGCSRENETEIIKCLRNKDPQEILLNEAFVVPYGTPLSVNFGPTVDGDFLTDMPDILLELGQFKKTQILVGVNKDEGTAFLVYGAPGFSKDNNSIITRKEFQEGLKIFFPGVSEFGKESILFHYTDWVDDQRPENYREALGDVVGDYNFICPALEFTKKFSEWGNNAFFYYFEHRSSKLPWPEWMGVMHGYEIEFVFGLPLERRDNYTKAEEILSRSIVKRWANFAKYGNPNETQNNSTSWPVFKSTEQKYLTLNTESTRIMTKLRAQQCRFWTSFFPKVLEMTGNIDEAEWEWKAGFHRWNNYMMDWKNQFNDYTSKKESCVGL

Cholinesterase [6] = target: T4, Cholinesterase; assay: Inhibition of human serum BuChE using butyrylthiocholine iodide as substrate preincubated for 15 mins before substrate addition by Ellman's method
Acetylcholinesterase [7] = target: T2, Acetylcholinesterase; assay: Inhibition of human recombinant AChE using acetylthiocholine iodide as substrate by Ellman's method; conditions: TDE = time-dependent effect
Cholinesterase [8] = target: T4, Cholinesterase; assay: Reversible inhibition of human serum BuChE using butyrylthiocholine iodide as substrate assessed as recovery of enzyme activity after 48 hrs by Ellman's method; parameters: scale not given: the % may be the effect or the level left
Acetylcholinesterase [9] = target: T2, Acetylcholinesterase; assay: Reversible inhibition of human recombinant AChE using acetylthiocholine iodide as substrate assessed as recovery of enzyme activity after 48 hrs by Ellman's method; parameters: scale not given: the % may be the effect or the level left

`CCCCNC(=O)Oc1cccc(CN(C)CCCOc2ccc3c(=O)cc(-c4ccccc4)oc3c2)c1` was tested, and the IC50 [1] was 5540 nM and the IC50 [2] was 800 nM.
In the case of `CCCCNC(=O)Oc1cccc(CN(C)CCCOc2ccc3c(=O)c4cccnc4oc3c2)c1`, the IC50 [1] is reported as 4230 nM and the IC50 [2] is reported as 1400 nM.
`CNC(=O)Oc1cccc(CN(C)CCCCCCCOc2ccc(-c3cc4ccccc4oc3=O)cc2)c1` was tested, and the IC50 [1] was 9200 nM.
Work on `CCCCCCCNC(=O)Oc1cccc(CN(C)CCCOc2ccc3c(=O)c4cccnc4oc3c2)c1` yielded an IC50 [1] of 2210 nM and an IC50 [2] of 400 nM.
`CCCCNC(=O)Oc1cccc(CN(C)CCCOc2ccc3ccc(=O)oc3c2)c1` was tested, and the IC50 [1] was 8680 nM.
Compound `CN(CCCOc1ccc2c(=O)c3cccnc3oc2c1)Cc1cccc(OC(=O)NCCCCCc2ccccc2)c1` has an IC50 [1] of 370 nM, an IC50 (Acetylcholinesterase [3]) of 89.5 nM and an IC50 [4] of 520 nM. The inhibition (Cholinesterase [5]) was “tde”, the IC50 [2] was 40 nM and the IC50 (Cholinesterase [6]) was 1.71 nM. The inhibition (Acetylcholinesterase [7]) was “tde”.
In the case of `CN(CCCOc1ccc2ccc(=O)oc2c1)Cc1cccc(OC(=O)NCCCCCCCN2CCOCC2)c1`, the IC50 [1] is reported as 5590 nM, the IC50 (Acetylcholinesterase [3]) is reported as 119 nM and the IC50 [4] is reported as 14800 nM. For the same compound, the inhibition (Cholinesterase [5]) was “tde”, the IC50 [2] was 1820 nM and the IC50 (Cholinesterase [6]) was 11.2 nM. The inhibition (Acetylcholinesterase [7]) was “tde”.
For `CN(CCCOc1ccc2c(=O)c3cccnc3oc2c1)Cc1cccc(OC(=O)NCCCCCCCN2CCOCC2)c1`, the IC50 [1] was 4310 nM, the IC50 (Acetylcholinesterase [3]) was 139 nM and the IC50 [4] was 39000 nM. For the same compound, the inhibition (Cholinesterase [5]) was “tde”, the IC50 [2] was 2710 nM and the IC50 (Cholinesterase [6]) was 27.6 nM. For the same compound, the inhibition (Acetylcholinesterase [7]) was “tde”.
Work on `CCCCCCCNC(=O)Oc1cccc(CN(C)CCCOc2ccc3c(=O)cc(-c4ccccc4)oc3c2)c1` yielded an IC50 [1] of 6810 nM.
Work on `CCCCCCCNC(=O)Oc1cccc(CN(C)CCCOc2ccc3c(=O)c4ccccc4oc3c2)c1` yielded an IC50 [1] of 3620 nM and an IC50 [2] of 110 nM.
Compound `CCCCCCCNC(=O)Oc1cccc(CN(C)CCCOc2ccc3ccc(=O)oc3c2)c1` has an IC50 [1] of 620 nM and an IC50 [2] of 170 nM.
With `CN(CCCOc1ccc2ccc(=O)oc2c1)Cc1cccc(OC(=O)NCCCCCc2ccccc2)c1` the IC50 [1] was 280 nM, the Activity (Cholinesterase [8]) was 83% and the IC50 (Acetylcholinesterase [3]) was 74.9 nM. The IC50 [4] was 2260 nM, the inhibition (Cholinesterase [5]) was “tde” and the IC50 [2] was 50 nM. The IC50 (Cholinesterase [6]) was 1.57 nM, the inhibition (Acetylcholinesterase [7]) was “tde” and the Activity (Acetylcholinesterase [9]) was 30%.
With `CCCNC(=O)Oc1cccc(CN(C)CCCOc2ccc3c(=O)c4ccccc4oc3c2)c1` the IC50 [1] was 9280 nM and the IC50 [2] was 100 nM.
`CCCCCCNC(=O)Oc1cccc(CN(C)CCCOc2ccc3c(=O)c4ccccc4oc3c2)c1` was tested, and the IC50 [1] was 4290 nM and the IC50 [2] was 290 nM.
